Assay results reported in ChEMBL document CHEMBL4024777, “Discovery of LY3104607: A Potent and Selective G Protein-Coupled Receptor 40 (GPR40) Agonist with Optimized Pharmacokinetic Properties to Support Once Daily Oral Treatment in Patients with Type 2 Diabetes Mellitus” (J Med Chem, 2018).
Activity calls are given as the source filed them. The rule behind the calls is not given here.

Experiments:
Cytochrome P450 3A4 = Cytochrome P450 3A4 (Homo sapiens, UniProt P08684); experiment: Inhibition of human CYP3A4; type: ADME
Cytochrome P450 3A4, sequence (P08684 whole entry): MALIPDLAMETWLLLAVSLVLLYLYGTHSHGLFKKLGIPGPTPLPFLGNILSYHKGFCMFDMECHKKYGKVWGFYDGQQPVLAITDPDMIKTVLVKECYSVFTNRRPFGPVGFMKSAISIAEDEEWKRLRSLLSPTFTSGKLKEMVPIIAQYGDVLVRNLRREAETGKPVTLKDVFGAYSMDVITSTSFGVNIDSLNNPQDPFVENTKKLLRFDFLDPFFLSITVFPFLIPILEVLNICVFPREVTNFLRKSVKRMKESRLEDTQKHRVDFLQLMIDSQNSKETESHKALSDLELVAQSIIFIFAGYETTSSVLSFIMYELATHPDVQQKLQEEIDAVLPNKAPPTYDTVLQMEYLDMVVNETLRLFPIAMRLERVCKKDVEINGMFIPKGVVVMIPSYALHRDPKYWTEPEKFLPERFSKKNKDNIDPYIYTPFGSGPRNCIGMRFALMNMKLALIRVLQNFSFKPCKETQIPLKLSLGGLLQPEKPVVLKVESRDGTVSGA

[1] = Oral bioavailability in Sprague-Dawley rat at 1 mg/kg; type: ADME, organism-based; conditions: in vivo
Method in brief: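 Fasted rats given oral doses of 1 mg/kg. […] Bioavailability is calculated against the 1 mg/kg IV group.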

[2] = Half life in Sprague-Dawley rat at 1 mg/kg, po; type: ADME, organism-based; conditions: in vivo
Cytochrome P450 2D6 = Cytochrome P450 2D6 (Homo sapiens, UniProt P10635); experiment: Inhibition of human CYP2D6; type: ADME
Cytochrome P450 2D6, sequence (P10635 whole entry): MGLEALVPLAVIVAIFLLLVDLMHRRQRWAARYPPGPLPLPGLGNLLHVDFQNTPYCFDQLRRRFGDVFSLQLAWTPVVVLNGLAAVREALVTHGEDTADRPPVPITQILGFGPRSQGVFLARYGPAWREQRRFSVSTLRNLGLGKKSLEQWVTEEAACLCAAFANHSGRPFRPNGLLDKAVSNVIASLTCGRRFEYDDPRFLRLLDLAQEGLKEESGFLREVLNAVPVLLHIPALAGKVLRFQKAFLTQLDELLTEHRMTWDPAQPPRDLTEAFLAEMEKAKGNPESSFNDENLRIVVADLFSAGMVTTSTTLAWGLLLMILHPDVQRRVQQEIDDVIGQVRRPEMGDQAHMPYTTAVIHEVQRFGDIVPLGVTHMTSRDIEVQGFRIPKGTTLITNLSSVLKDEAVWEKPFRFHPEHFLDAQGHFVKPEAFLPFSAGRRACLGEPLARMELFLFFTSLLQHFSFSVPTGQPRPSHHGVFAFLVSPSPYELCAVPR

[3] = molecular target: Free fatty acid receptor 1 (Rattus norvegicus) (UniProt Q8K3T4); experiment: Agonist activity at GPR40 in Sprague-Dawley rat islets assessed as glucose-stimulated insulin secretion levels at 3 uM in presence of 11.2 mM glucose by ELISA (reference value: 6.24 ng/ml)
Free fatty acid receptor 1 (Rattus norvegicus), sequence (Q8K3T4 whole entry): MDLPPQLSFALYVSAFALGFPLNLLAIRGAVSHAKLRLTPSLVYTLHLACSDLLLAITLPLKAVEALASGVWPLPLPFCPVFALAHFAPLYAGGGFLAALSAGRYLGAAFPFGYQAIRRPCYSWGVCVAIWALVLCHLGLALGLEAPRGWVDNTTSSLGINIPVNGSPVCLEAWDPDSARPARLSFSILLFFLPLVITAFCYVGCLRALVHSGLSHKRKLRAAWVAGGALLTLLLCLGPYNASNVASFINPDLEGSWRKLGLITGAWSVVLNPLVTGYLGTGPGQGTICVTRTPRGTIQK

[4] = Cmax in Sprague-Dawley rat at 1 mg/kg, po; type: ADME, organism-based; parameters: dose 1 mg/kg, route oral; conditions: in vivo
[5] = Cmax in Beagle dog at 3 mg/kg, po; type: ADME, organism-based, Canis lupus familiaris; parameters: dose 3 mg/kg, route oral; conditions: in vivo
[6] = Cmax in Beagle dog at 300 mg/kg, po; type: ADME, organism-based, Canis lupus familiaris; parameters: dose 300 mg/kg, route oral; conditions: in vivo
[7] = molecular target: T1, Free fatty acid receptor 1 (Homo sapiens, UniProt O14842); experiment: Agonist activity at human PK-tagged GPR40 expressed in HEK293 cells assessed as EA-tagged beta-arrestin recruitment after 90 mins in presence of 1 % heat inactivated FBS by beta-galactosidase reporter gene assay relative to untreated control; type: cell-based
T1 sequence (O14842 whole entry): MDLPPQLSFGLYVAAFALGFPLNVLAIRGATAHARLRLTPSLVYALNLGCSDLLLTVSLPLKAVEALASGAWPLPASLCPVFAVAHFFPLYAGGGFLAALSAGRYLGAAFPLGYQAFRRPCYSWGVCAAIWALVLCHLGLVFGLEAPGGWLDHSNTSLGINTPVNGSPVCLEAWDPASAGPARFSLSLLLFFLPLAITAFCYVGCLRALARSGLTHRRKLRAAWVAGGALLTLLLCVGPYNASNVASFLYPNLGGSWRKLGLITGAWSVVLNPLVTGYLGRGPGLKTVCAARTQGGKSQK

[8] = Solubility of the compound in DMSO at pH 7.4 by aqueous precipitation assay; type: physicochemical
Method in brief: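 DMSO stock diluted into aqueous buffer at pH 7.4 in a precipitation assay. Result reported as the last soluble concentration, upper limit 100 µM.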

[9] = molecular target: T2, Peroxisome proliferator-activated receptor alpha (Homo sapiens) (UniProt Q07869); experiment: Agonist activity at GAL4-fused human PPARalpha expressed in African green monkey CV1 cells up to 30 uM after 24 hrs by luciferase reporter gene assay; type: cell-based
T2 sequence (whole entry): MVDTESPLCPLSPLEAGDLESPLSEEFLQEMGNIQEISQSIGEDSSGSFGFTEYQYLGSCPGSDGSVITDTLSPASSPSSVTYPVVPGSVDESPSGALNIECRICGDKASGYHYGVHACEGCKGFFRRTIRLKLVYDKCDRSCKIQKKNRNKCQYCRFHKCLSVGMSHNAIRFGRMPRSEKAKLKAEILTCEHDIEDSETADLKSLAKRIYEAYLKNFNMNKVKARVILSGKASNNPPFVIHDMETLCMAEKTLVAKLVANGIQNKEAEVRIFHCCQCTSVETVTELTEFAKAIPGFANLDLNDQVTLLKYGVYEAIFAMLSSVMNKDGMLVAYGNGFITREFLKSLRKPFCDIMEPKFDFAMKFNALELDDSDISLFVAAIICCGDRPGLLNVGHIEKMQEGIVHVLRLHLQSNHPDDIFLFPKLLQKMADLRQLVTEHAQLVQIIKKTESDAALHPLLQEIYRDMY
Method in brief: (§1)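 PPAR alpha, delta and gamma binding and functional activity were each tested at concentrations up to 30 µM.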

[10] = Clearance in Sprague-Dawley rat at 1 mg/kg, iv; type: ADME, organism-based; conditions: in vivo
[11] = molecular target: Free fatty acid receptor 1 (Rattus norvegicus) (UniProt Q8K3T4); experiment: Agonist activity at GPR40 in Sprague-Dawley rat islets assessed as glucose-stimulated insulin secretion levels at 10 uM in presence of 11.2 mM glucose by ELISA (reference value: 6.24 ng/ml)
[12] = molecular target: T2, Peroxisome proliferator-activated receptor alpha (Homo sapiens); experiment: Displacement of [3H]-agonist from human PPARalpha expressed in baculovirus infecetd Sf9 cells system up to 30 uM after 10 hrs in presence of DR2 by scintillation proximity assay; method in brief: as §1
[13] = AUC (0 to 24 hrs) in Beagle dog at 1 mg/kg, iv; type: ADME, organism-based, Canis lupus familiaris; parameters: time < 24 hr, dose 1 mg/kg, route intravenous; conditions: in vivo
[14] = Drug metabolism in mouse hepatocytes assessed as glucuronidation; type: ADME, cell-based, Hepatocyte
[15] = Cmax in Sprague-Dawley rat at 500 mg/kg, po; type: ADME, organism-based; parameters: dose 500 mg/kg, route oral; conditions: in vivo
[16] = Cmax in Sprague-Dawley rat at 100 mg/kg, po; type: ADME, organism-based; parameters: dose 100 mg/kg, route oral; conditions: in vivo
[17] = AUC (0 to 24 hrs) in Sprague-Dawley rat at 1 mg/kg, iv; type: ADME, organism-based; parameters: dose 1 mg/kg, time < 24 hr, route intravenous; conditions: in vivo
[18] = Cmax in Sprague-Dawley rat at 10 mg/kg, po; type: ADME, organism-based; parameters: dose 10 mg/kg, route oral; conditions: in vivo
[19] = molecular target: T1, Free fatty acid receptor 1; experiment: Agonist activity at human PK-tagged GPR40 expressed in HEK293 cells assessed as EA-tagged beta-arrestin recruitment after 90 mins in presence of 1 % heat inactivated FBS by beta-galactosidase reporter gene assay; type: cell-based
[20] = Cmax in Beagle dog at 100 mg/kg, po; type: ADME, organism-based, Canis lupus familiaris; parameters: dose 100 mg/kg, route oral; conditions: in vivo
Rattus norvegicus = experiment: Antidiabetic activity in Zucker fa/fa rat assessed as reduction in blood glucose AUC at 1 to 10 mg/kg, po administered for 1 day followed by OGTT at 1 hr after compound dosing and measured 60 mins post glucose challenge by oral glucose tolerance test; type: functional, organism-based
Method in brief: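 Male Zucker fa/fa rats, 10 weeks old, were dosed orally with 1, 3 or 10 mg/kg, alongside a reference GPR40 agonist as positive control. The OGTT was run 1 h after dosing with a 2 g/kg oral glucose load. Blood glucose was sampled at 0, 10, 20, 40 and 60 min, with the legend also listing 120 min. Glucose AUC was assessed on day 1.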

[21] = Metabolic stability in dog microsomes assessed as compound metabolized after 30 mins; type: ADME, Canis lupus familiaris, Microsome; conditions: read-out: Drug metabolism
Method in brief: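 Compound incubated 30 min with liver microsomes from mouse, rat, dog or human. Percent of compound metabolized recorded, as mean (SEM, n).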

[22] = Intrinsic clearance in human hepatocytes; type: ADME, cell-based, Hepatocyte
[23] = Drug metabolism in rat hepatocytes assessed as glucuronidation; type: ADME, cell-based, Hepatocyte
[24] = Drug metabolism in dog hepatocytes assessed as metabolite-B formation; type: ADME, cell-based, Canis lupus familiaris, Hepatocyte
[25] = Clearance in Beagle dog at 1 mg/kg, iv; type: ADME, organism-based, Canis lupus familiaris; conditions: in vivo
[26] = molecular target: T3, Peroxisome proliferator-activated receptor gamma (Homo sapiens) (UniProt P37231); experiment: Agonist activity at […] human PPARgamma expressed in African green monkey CV1 cells up to 30 uM after 24 hrs by luciferase reporter gene assay; type: cell-based; method in brief: as §1
T3 sequence (whole entry): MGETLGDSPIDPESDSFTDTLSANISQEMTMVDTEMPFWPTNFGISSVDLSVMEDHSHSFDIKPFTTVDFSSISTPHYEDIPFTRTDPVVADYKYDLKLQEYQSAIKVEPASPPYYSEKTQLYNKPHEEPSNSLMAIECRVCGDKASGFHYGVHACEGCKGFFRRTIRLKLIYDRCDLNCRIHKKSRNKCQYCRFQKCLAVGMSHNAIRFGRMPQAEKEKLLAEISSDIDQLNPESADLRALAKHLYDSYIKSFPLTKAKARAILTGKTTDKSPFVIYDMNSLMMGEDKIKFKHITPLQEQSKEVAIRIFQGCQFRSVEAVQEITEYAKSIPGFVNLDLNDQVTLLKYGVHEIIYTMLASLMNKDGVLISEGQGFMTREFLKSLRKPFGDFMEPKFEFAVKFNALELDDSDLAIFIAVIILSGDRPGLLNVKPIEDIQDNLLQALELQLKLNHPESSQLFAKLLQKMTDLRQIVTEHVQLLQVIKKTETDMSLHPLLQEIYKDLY

[27] = Volume of distribution at steady state in Sprague-Dawley rat at 1 mg/kg, iv; type: ADME, organism-based; conditions: in vivo, read-out: Vdss

Which results are given for CC#C[C@@H](CC(=O)O)c1ccc(OCc2ccc3nc(-c4c(C)cccc4C)nn3c2)cc1?
IC50 (Cytochrome P450 3A4): > 60 µM; bioavailability [1]: 93%; half-life [2]: 4.68 h; IC50 (Cytochrome P450 2D6): > 60 µM; Activity [3]: 20.2 ng/mL; Cmax [4]: 3.38 µg/mL; Cmax [5]: 9.9 µg/mL; Cmax [6]: 277 µg/mL; %max [7]: 124%; solubility kinetic [8]: > 100 µM; Activity [9]: inactive; clearance [10]: 1.32 mL/min/kg; Activity [11]: 19.4 ng/mL; Activity [12]: inactive; AUC(0-t) at 24 h [13]: 27300 ng·h/mL; Drug metabolism [14]: Metabolite_Detected; Cmax [15]: 281 µg/mL; Cmax [16]: 208 µg/mL; AUC(0-t) at 24 h [17]: 12700 ng·h/mL; Cmax [18]: 23.7 µg/mL; EC50 [19]: 0.108 µM; Cmax [20]: 260 µg/mL; Activity (Rattus norvegicus): Active; metabolised at 0.5 h [21]: 5%; K [22]: 0.099 h⁻¹; Drug metabolism [23]: Metabolite_Detected; Drug metabolism [24]: Metabolite_Detected; clearance [25]: 0.601 mL/min/kg; Activity [26]: inactive; Vd [27]: 0.33 L/kg
